STAT1 inh: STAT1 signaling inhibition; NIH 3T3 STAT1-luciferase reporter, IFN-gamma, luminescence; actives 0.35% (n = 200,000); AID 920; inhibition, % at 5.5 µM;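 active = inhibition above a set limit, the mean inhibition across all tested compounds plus 3 SD, cut at about 34% in these data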;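 note: 0% = IFN-gamma with DMSO and 100% = IFN-gamma with 300 µM nifuroxazide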
STAT1 activator: increases IFN-gamma driven STAT1 reporter signal; NIH 3T3 STAT1-luciferase reporter, luminescence; 100% = IFN-gamma alone, no compound; activation (% of control), % at 5.5 µM; actives 2.6% (n = 200,000);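 active = activation above the screen-wide mean activation plus 3 SD, cut at about 130% in these data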;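 note: raw ratio to IFN-gamma control signal so 100% means no change and 0% no light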
APP 5'UTR act: APP 5'UTR luciferase reporter activation; SH-SY5Y APP 5'UTR luciferase reporter, luminescence; zero percent = DMSO vehicle wells; AID 1276; activation, % at 2 µM; actives 1% (n = 190,000);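 active = activation above a set limit, based on mean plus 3 SD of controls, cut at about 140% in these data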
STAT3 act: activators of IL-6 induced STAT3 signaling; U3A cells, IL-6 STAT3-luciferase reporter, luminescence; 100% = signal with IL-6 EC80 alone; activation (% of control), % at 5.6 µM; actives 0.91% (n = 190,000);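 active = activation above the screen-wide mean of compound activation plus 3 SD, cut at about 130% in these data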;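 note: 0% = background luminescence of wells with medium and substrate only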
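Assay system – human STAT1-deficient U3A cells with stable STAT3-luciferase reporter · Also added – IL-6 (33 ng/mL) · Schedule – compound 1 h, then IL-6 6 h at 37 °C · Technique – reporter luminescence signal · Evaluation – % activation versus median of IL-6-stimulated wells · Benchmarks – IL-6-only wells as 100% reference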
NF-kB expr up: NF-kB expression increase, human neuronal cells. AID 1239. fold change at 12.5 µM. actives 1.6% (n = 190,000). NF-kB reporter expression; stronger effect = higher value; in the data active = fold change above about 3.3
STAT3 inh: reduces IL-6 driven STAT3 reporter signal; U3A cells, IL-6 STAT3-luciferase reporter, luminescence; host cell line lacks STAT1; inhibition, % at 5.5 µM; actives 0.89% (n = 190,000);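 active = inhibition above the mean inhibition across all screened compounds plus 3 SD, cut at about 44% in these data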;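 note: 0% = DMSO only wells and 100% = 100 µM nifuroxazide control wells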
Active calls of the source: *. The list is not random: actives were taken first. Their share in the collection is about 4.9%.

COc1cccc(-c2c(C#N)c(N)nc3c2c(=O)nc2sccn23)c1 was read as STAT1 inh 10.0, STAT1 activator 89.5, APP 5'UTR act 4.1, STAT3 act 100.9, NF-kB expr up 0.87 and STAT3 inh 3.3.
For Cc1ccc(/C=N/NC(=O)c2ccoc2C)o1 the results were STAT1 inh -35.9, STAT1 activator 132.1*, APP 5'UTR act 28.4, STAT3 act 109.2, NF-kB expr up 1.73 and STAT3 inh -10.1.
Screening CCc1nc(N2CCN(C(=O)c3ccccc3)CC2)c2c3c(sc2n1)CCCC3 returned STAT1 inh 8.0, STAT1 activator 91.3, APP 5'UTR act 0.7, STAT3 act 98.4, NF-kB expr up 0.63 and STAT3 inh 7.2.
For CCC(C)(C)NC(=O)C(c1ccc(F)cc1)N(Cc1cccs1)C(=O)c1cnccn1 (stereo not drawn) the results were STAT1 inh -3.0, STAT1 activator 100.8, APP 5'UTR act 9.7, STAT3 act 105.7, NF-kB expr up 0.93 and STAT3 inh -3.1.
Screening O=C1NC(=O)/C(=C/c2ccc(O)cc2)S1 returned STAT1 inh -31.9, STAT1 activator 130.2*, APP 5'UTR act 16.6, STAT3 act 128.1, NF-kB expr up 1.9 and STAT3 inh -22.5.
CN(C)c1ccc(/C=N/n2ncc3ccccc32)cc1 was read as STAT1 inh -55.2, STAT1 activator 150.2*, APP 5'UTR act 355.2*, STAT3 act 95.4, NF-kB expr up 3.06 and STAT3 inh 11.7.
`COc1ccc(CNc2ccc(C)c(C)c2)cc1` gave STAT1 inh -32.0, STAT1 activator 129.6*, APP 5'UTR act 25.4, STAT3 act 105.3, NF-kB expr up 1.77 and STAT3 inh -0.2.
Cc1cc(/C=C(\C#N)C(=O)O)c(C)n1C1CC1 was read as STAT1 inh -10.6, STAT1 activator 109.7, APP 5'UTR act -18.4, STAT3 act 117.3, NF-kB expr up 1.28 and STAT3 inh -9.7.
For Cc1ccc(-c2nc3sc4c(c3c(=O)n2N)CC(C)(C)OC4)cc1 the results were STAT1 inh -3.9, STAT1 activator 102.4, APP 5'UTR act -3.8, STAT3 act 83.1, NF-kB expr up 1.12 and STAT3 inh 21.2.
`N#Cc1c(/N=C/C=C/c2ccccc2)sc2c1CCCC2` gave STAT1 inh 9.0, STAT1 activator 91.9, APP 5'UTR act 5.2, STAT3 act 94.5, NF-kB expr up 1.04 and STAT3 inh 12.9.
`CCOC(=O)c1cnc(SCC(=O)N2CCOCC2)nc1N` gave STAT1 inh -1.7, STAT1 activator 100.0, APP 5'UTR act -15.5, STAT3 act 104.9, NF-kB expr up 2.03 and STAT3 inh -3.4.
Screening O=C(NC1CCCC1)c1cc2c(ccc3ccccc32)o1 returned STAT1 inh -48.3, STAT1 activator 137.2*, APP 5'UTR act 9.6, STAT3 act 83.2, NF-kB expr up 3.37* and STAT3 inh 20.2.
Screening O=C(CSC(=S)N1CCOCC1)Nc1nc(=O)c2ccccc2s1 returned STAT1 inh 1.9, STAT1 activator 98.3, APP 5'UTR act -11.6, STAT3 act 97.0, NF-kB expr up 1.07 and STAT3 inh 7.3.
O=C(c1ccco1)N1CCN(c2ccc(Cl)cc2)CC1 was read as STAT1 inh -37.0, STAT1 activator 134.0*, APP 5'UTR act 67.0, STAT3 act 96.8, NF-kB expr up 2.83 and STAT3 inh 8.6.
For COc1cccc(CN2CCN(Cc3nc(C(C)C)cs3)CC2CCO)c1 (stereo not drawn) the results were STAT1 inh -1.3, STAT1 activator 99.5, APP 5'UTR act -8.1, STAT3 act 103.7, NF-kB expr up 1.07 and STAT3 inh -2.0.
For CCOC(=O)c1ccc(N/C=C/C(=O)C(C)(C)C)cc1 the results were STAT1 inh -40.0, STAT1 activator 135.7*, APP 5'UTR act 98.5, STAT3 act 88.3, NF-kB expr up 4.23* and STAT3 inh 18.8.
Screening COc1ccc(-n2nc3cc(C)c(N)c(Br)c3n2)cc1 returned STAT1 inh -73.1, STAT1 activator 167.8*, APP 5'UTR act 185.2*, STAT3 act 165.3*, NF-kB expr up 6.26* and STAT3 inh -68.6.
Screening c1csc(-c2ccnc3ncnn23)c1 returned STAT1 inh 6.5, STAT1 activator 93.5, APP 5'UTR act 23.3, STAT3 act 81.3, NF-kB expr up 1.05 and STAT3 inh 23.7.
`CC(C)Oc1cccc(C(=O)NC2=NCCS2)c1` gave STAT1 inh -37.4, STAT1 activator 132.3*, APP 5'UTR act 86.5, STAT3 act 102.2, NF-kB expr up 2.06 and STAT3 inh 8.2.
For COCCNc1nc2sc3c(c2c(=O)n1Cc1ccco1)CCCCC3 the results were STAT1 inh -32.4, STAT1 activator 128.9*, APP 5'UTR act 90.7, STAT3 act 111.5, NF-kB expr up 1.94 and STAT3 inh -11.4.
COc1cccc(C(=O)O/N=C(\N)c2ccc([N+](=O)[O-])cc2)c1OC was read as STAT1 inh -35.4, STAT1 activator 132.4*, STAT3 act 97.9, NF-kB expr up 2.7 and STAT3 inh 8.6.
`O=C(O)c1ccc(Cl)c(S(=O)(=O)Nc2ccc3cn[nH]c3c2)c1` gave STAT1 inh 5.1, STAT1 activator 93.9, APP 5'UTR act -0.5, STAT3 act 135.3*, NF-kB expr up 1.11 and STAT3 inh -33.1.
For Cc1ccc(S(=O)(=O)n2nnc3ccccc32)c(C)c1C the results were STAT1 inh -6.0, STAT1 activator 102.7, APP 5'UTR act 18.6, STAT3 act 108.4, NF-kB expr up 1.02 and STAT3 inh -5.1.
`O=c1[nH]c(SCc2cccc(Cl)c2)nc2[nH]ncc12` gave STAT1 inh 0.7, STAT1 activator 99.6, APP 5'UTR act 16.4, STAT3 act 97.4, NF-kB expr up 0.77 and STAT3 inh 11.2.
Screening C/C(=N\NC(=O)CC#N)C1COc2ccccc2O1 (stereo not drawn) returned STAT1 inh 2.6, STAT1 activator 95.8, APP 5'UTR act 6.0, STAT3 act 97.0, NF-kB expr up 1.07 and STAT3 inh 5.8.
COc1ccc(C(C#N)N2N=C(c3ccccc3)CC2c2ccccc2)cc1OC (stereo not drawn) was read as STAT1 inh -13.7, STAT1 activator 112.3, APP 5'UTR act 54.9, STAT3 act 91.7, NF-kB expr up 1.81 and STAT3 inh 12.3.
Cc1ccc(NC2=C/C(=N/S(=O)(=O)c3cccs3)c3ccccc3C2=O)cc1C was read as STAT1 inh 1.7, STAT1 activator 98.4, APP 5'UTR act 40.5, STAT3 act 105.9, NF-kB expr up 0.9 and STAT3 inh 2.2.

Screening data deposited in PubChem by several laboratories.
